{"source": "ChEMBL document CHEMBL1153728", "about": "“Quercetin reduces inflammatory pain: inhibition of oxidative stress and cytokine production” (2009)", "key": {"Mus musculus [1]": {"system": "Mus musculus", "assay": "Analgesic activity in Swiss mouse assessed as reaction time taken to jump or lick paw at 100 mg/kg, ip after 60 mins of administration by hot plate test", "format": "functional, organism-based", "set-up": "dose 100 mg/kg", "how_it_was_run": "(§1)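 Male Swiss mice (25-30 g) placed in glass cylinder on hot plate at 55 °C. Two control latencies taken at least 10 min apart; latency rechecked 30 and 60 min after ip dosing. Endpoint is jumping or paw licking, 30 s cutoff.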"}, "Mus musculus [2]": {"system": "Mus musculus", "assay": "Antinociceptive activity in Swiss mouse assessed as inhibition of carrageenan-induced mechanical hypernociception at 300 mg/kg, po dosed 30 mins before carrageenan challenge measured after 3 hrs by electronic pressure-meter test", "format": "functional", "how_it_was_run": "(§2)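 Male Swiss mice dosed ip (3-100 mg/kg) or po (30-300 mg/kg) in 20% Tween 80/saline 30 min before intraplantar carrageenin (100 µg/paw). Pressure-meter withdrawal threshold (average of three readings) before and 3 h after; Δ threshold in g; n = 5; one-way ANOVA with Tukey test.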"}, "Mus musculus [3]": {"system": "Mus musculus", "assay": "Antinociceptive activity in ip dosed Swiss mouse assessed as inhibition of acetic acid-induced writhing response administered 30 mins before acetic acid challenge measured for 20 mins", "format": "functional, organism-based", "how_it_was_run": "(§3)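 Male Swiss mice pretreated ip (3-100 mg/kg) 30 min before ip acetic acid 0.6% v/v (10 mL/kg) or phenyl-p-benzoquinone 1890 µg/kg in 2% DMSO/saline. Cumulative writhing score counted over 20 min; n = 7.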"}, "Mus musculus [4]": {"system": "Mus musculus", "assay": "Analgesic activity in Swiss mouse assessed as reaction time taken to jump or lick paw at 8 mg/kg, ip after 30 mins of administration by hot plate test", "format": "functional, organism-based", "set-up": "dose 8 mg/kg", "how_it_was_run": "as §1"}, "Mus musculus [5]": {"system": "Mus musculus", "assay": "Analgesic activity in Swiss mouse assessed as reaction time taken to jump or lick paw at 8 mg/kg, ip after 60 mins of administration by hot plate test", "format": "functional, organism-based", "set-up": "dose 8 mg/kg", "how_it_was_run": "as §1"}, "Mus musculus [6]": {"system": "Mus musculus", "assay": "Antinociceptive activity in Swiss mouse assessed as inhibition of PGE2-induced mechanical hypernociception at 100 mg/kg, ip dosed 30 mins before PGE2 challenge measured after 3 hrs by electronic pressure-meter test", "format": "functional, organism-based", "set-up": "dose 100 mg/kg"}, "Mus musculus [7]": {"system": "Mus musculus", "assay": "Antioxidant activity in ip dosed Swiss mouse assessed as inhibition of carrageenan-induced reduction in GSH level dosed 30 mins before carrageenan challenge measured after 3 hrs by fluorescence spectrophotometry", "format": "functional, organism-based", "how_it_was_run": "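Swiss mice dosed ip 10-100 mg/kg 30 min before intraplantar carrageenin (100 µg/paw) or saline. Plantar skin from five mice pooled 3 h later, homogenized in 100 mM NaH2PO4 pH 8.0/5 mM EGTA, TCA-precipitated. Supernatant reacted with OPT 15 min, fluorescence ex 350/em 420 nm against 0-40 µM GSH standard, in triplicate.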"}, "Mus musculus [8]": {"system": "Mus musculus", "assay": "Inhibition of carrageenan-induced IL1-beta production in Swiss mouse subcutaneous plantar tissue at 100 mg/kg, ip dosed 30 mins before carrageenan challenge measured after 3 hrs by ELISA", "format": "functional", "details": "sc", "how_it_was_run": "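Mice dosed ip 100 mg/kg 30 min before intraplantar carrageenin (100 µg/paw). Paw skin removed 3 h later under terminal anesthesia, homogenized in protease-inhibitor buffer. IL-1β measured by ELISA as pg/paw, with saline-injected controls; n = 5.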"}, "Mus musculus [9]": {"system": "Mus musculus", "assay": "Analgesic activity in Swiss mouse assessed as reaction time taken to jump or lick paw at 100 mg/kg, ip after 30 mins of administration by hot plate test", "format": "functional, organism-based", "set-up": "dose 100 mg/kg", "how_it_was_run": "as §1"}, "Mus musculus [10]": {"system": "Mus musculus", "assay": "Antinociceptive activity in Swiss mouse assessed as inhibition of carrageenan-induced mechanical hypernociception at 100 mg/kg, ip dosed 30 mins before carrageenan challenge measured after 1 to 5 hrs by electronic pressure-meter test", "format": "functional, organism-based", "set-up": "dose 100 mg/kg", "how_it_was_run": "(§4)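 Male Swiss mice given 100 mg/kg ip at 12, 6, 3 h or 30 min before intraplantar carrageenin (100 µg/paw). Mechanical withdrawal threshold by electronic pressure-meter (mean of three readings) at 1, 3 and 5 h after stimulus, expressed as change from baseline.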"}, "Mus musculus [11]": {"system": "Mus musculus", "assay": "Antinociceptive activity in Swiss mouse assessed as inhibition of dopamine-induced mechanical hypernociception at 100 mg/kg, ip dosed 30 mins before dopamine challenge measured after 3 hrs by electronic pressure-meter test", "format": "functional, organism-based", "set-up": "dose 100 mg/kg"}, "Mus musculus [12]": {"system": "Mus musculus", "assay": "Inhibition of carrageenan-induced neutrophil recruitment in Swiss mouse subcutaneous plantar tissue assessed as myeloperoxidase activity at 100 mg/kg, ip dosed 30 mins before carrageenan challenge measured after 3 hrs by spectrophotometry", "format": "functional, organism-based", "set-up": "dose 100 mg/kg", "how_it_was_run": "(§5)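 Mice given ip 100 mg/kg 30 min before intraplantar carrageenin (100 µg/paw), TNFα (300 pg/paw) or CXCL1 (20 ng/paw). Plantar tissue taken 3 h later into 50 mM K2HPO4 pH 6.0 with 0.5% HTAB, homogenized, centrifuged. Supernatant read with o-dianisidine/H2O2 at 450 nm, compared to neutrophil standard curve.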"}, "Mus musculus [13]": {"system": "Mus musculus", "assay": "Antiinflammatory activity in Swiss mouse assessed as inhibition of carrageenan-induced paw edema at 100 mg/kg, ip dosed 30 mins before carrageenan challenge measured after 0.5 to 3 hrs", "format": "functional, organism-based", "set-up": "dose 100 mg/kg", "how_it_was_run": "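Male Swiss mice; ip pretreatment 30 min before intraplantar carrageenin (100 µg/paw). Paw measured with calliper before and at 30, 60, 120, 180 min after stimulus; edema = VT minus Vo per mouse.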"}, "Mus musculus [14]": {"system": "Mus musculus", "assay": "Antinociceptive activity in ip dosed Swiss mouse assessed as inhibition of phenyl-p-benzoquinone-induced writhing response administered 30 mins before phenyl-p-benzoquinone challenge measured for 20 mins", "format": "functional, organism-based", "how_it_was_run": "as §3"}, "Mus musculus [15]": {"system": "Mus musculus", "assay": "Muscle relaxant activity in Swiss mouse assessed as motor response at 100 mg/kg, ip after 3 hrs 30 mins by rotarod test", "format": "functional, organism-based", "set-up": "dose 100 mg/kg"}, "Mus musculus [16]": {"system": "Mus musculus", "assay": "Antinociceptive activity in Swiss mouse assessed as inhibition of TNF-alpha-induced mechanical hypernociception at 100 mg/kg, ip dosed 30 mins before TNFalpha challenge measured after 3 hrs by electronic pressure-meter test", "format": "functional", "details": "route intraperitoneal"}, "Mus musculus [17]": {"system": "Mus musculus", "assay": "Antinociceptive activity in ip dosed Swiss mouse assessed as inhibition of carrageenan-induced mechanical hypernociception administered 30 mins before carrageenan challenge measured after 3 hrs by electronic pressure-meter test", "format": "functional, organism-based", "how_it_was_run": "as §2"}, "Mus musculus [18]": {"system": "Mus musculus", "assay": "Antinociceptive activity in Swiss mouse assessed as inhibition of carrageenan-induced mechanical hypernociception at 3 to 100 mg/kg, ip administered 30 mins before carrageenan challenge measured after 3 hrs by electronic pressure-meter test", "format": "functional", "details": "dose mg/kg 3-100; route intraperitoneal", "how_it_was_run": "as §2"}, "Mus musculus [19]": {"system": "Mus musculus", "assay": "Antinociceptive activity in Swiss mouse assessed as inhibition of carrageenan-induced mechanical hypernociception at 100 mg/kg, ip dosed 3 hrs before carrageenan challenge measured after 3 hrs by electronic pressure-meter test", "format": "functional, organism-based", "set-up": "dose 100 mg/kg", "how_it_was_run": "as §4"}, "Mus musculus [20]": {"system": "Mus musculus", "assay": "Antinociceptive activity against formalin-induced pain in Swiss mouse assessed as inhibition of hind paw flinching response during second phase of response at 100 mg/kg, ip dosed 30 mins before formalin challenge measured for 0 to 30 mins", "format": "functional, organism-based", "set-up": "dose 100 mg/kg", "how_it_was_run": "(§6)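 Male Swiss mice dosed ip (100 mg/kg, vehicle 20% Tween 80 in saline) 30 min before intraplantar formalin 0.1% (25 µL). Paw flinches and licking time counted 0-30 min in 5-min intervals, separating first and second phases; n = 6.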"}, "Mus musculus [21]": {"system": "Mus musculus", "assay": "Antinociceptive activity in Swiss mouse assessed as inhibition of CXCL1-induced mechanical hypernociception at 100 mg/kg, ip dosed 30 mins before CXCL1 challenge measured after 3 hrs by electronic pressure-meter test", "format": "functional", "details": "route intraperitoneal"}, "Mus musculus [22]": {"system": "Mus musculus", "assay": "Inhibition of CXCL1-induced neutrophil recruitment in Swiss mouse subcutaneous plantar tissue assessed as myeloperoxidase activity at 100 mg/kg, ip dosed 30 mins before CXCL1 challenge measured after 3 hrs by spectrophotometry", "format": "functional, organism-based", "set-up": "dose 100 mg/kg", "how_it_was_run": "as §5"}, "Mus musculus [23]": {"system": "Mus musculus", "assay": "Antinociceptive activity against formalin-induced pain in Swiss mouse assessed as inhibition of paw licking response during second phase at 100 mg/kg, ip dosed 30 mins before formalin challenge measured for 0 to 30 mins", "format": "functional, organism-based", "set-up": "dose 100 mg/kg", "how_it_was_run": "as §6"}, "Mus musculus [24]": {"system": "Mus musculus", "assay": "Inhibition of TNF-alpha-induced neutrophil recruitment in Swiss mouse subcutaneous plantar tissue assessed as myeloperoxidase activity at 100 mg/kg, ip dosed 30 mins before TNFalpha challenge measured after 3 hrs by spectrophotometry", "format": "functional, organism-based", "set-up": "dose 100 mg/kg", "how_it_was_run": "as §5"}}, "note": "Activity calls are given as the source filed them.", "data": [{"smiles": "O=c1c(O)c(-c2ccc(O)c(O)c2)oc2cc(O)cc(O)c12", "note": "[QUERCETIN]", "values": [{"measurement": "Activity", "setting": "Mus musculus [1]", "value": "inactive"}, {"measurement": "inhibition in vivo at 300 mg/kg", "setting": "Mus musculus [2]", "value": 55, "unit": "%"}, {"measurement": "inhibition", "setting": "Mus musculus [3]", "value": "Dose-dependent effect"}, {"measurement": "Activity", "setting": "Mus musculus [4]", "value": "Active"}, {"measurement": "Activity", "setting": "Mus musculus [5]", "value": "Active"}, {"measurement": "Activity", "setting": "Mus musculus [6]", "value": "inactive"}, {"measurement": "inhibition", "setting": "Mus musculus [7]", "value": "Dose-dependent effect"}, {"measurement": "inhibition in vivo at 100 mg/kg", "setting": "Mus musculus [8]", "value": 36, "unit": "%"}, {"measurement": "Activity", "setting": "Mus musculus [9]", "value": "inactive"}, {"measurement": "inhibition", "setting": "Mus musculus [10]", "value": "Active"}, {"measurement": "Activity", "setting": "Mus musculus [11]", "value": "inactive"}, {"measurement": "Activity", "setting": "Mus musculus [12]", "value": "inactive"}, {"measurement": "inhibition", "setting": "Mus musculus [13]", "value": "Active"}, {"measurement": "inhibition", "setting": "Mus musculus [14]", "value": "Dose-dependent effect"}, {"measurement": "Activity", "setting": "Mus musculus [15]", "value": "inactive"}, {"measurement": "inhibition in vivo at 100 mg/kg", "setting": "Mus musculus [16]", "value": 51, "unit": "%"}, {"measurement": "inhibition", "setting": "Mus musculus [17]", "value": "Dose-dependent effect"}, {"measurement": "inhibition (INH)", "setting": "Mus musculus [18]", "value": 59, "unit": "%"}, {"measurement": "inhibition", "setting": "Mus musculus [19]", "value": "Active"}, {"measurement": "Activity", "setting": "Mus musculus [20]", "value": "Active"}, {"measurement": "inhibition in vivo at 100 mg/kg", "setting": "Mus musculus [21]", "value": 43, "unit": "%"}, {"measurement": "Activity", "setting": "Mus musculus [22]", "value": "inactive"}, {"measurement": "Activity", "setting": "Mus musculus [23]", "value": "Active"}, {"measurement": "Activity", "setting": "Mus musculus [24]", "value": "inactive"}]}]}
